Compound activity (PubChem)
FN deposition inh: fibronectin deposition inhibition | AH1F fibroblasts, Alexa488-fibronectin deposition fluorescence, overnight | inhibition, % at 12.6 µM | hit rate 0.086% among 350,000;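 active = mean inhibition across replicates of 30% or more, regardless of how many single replicates reach that level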;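 also: positive control wells lacked labelled fibronectin entirely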
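test system = AH1F fibroblasts assembling fluorescent fibronectin matrix | quantity = 10000 AH1F cells per well | buffer or medium = DMEM plus 2% serum, read in PBS | doses = single dose, pinned | incubation = 1 h cell attachment, overnight exposure to compound and label | detection = fluorescence at 485 nm excitation, 525 nm emission | read-out basis = inhibition from reduced deposited-fibronectin fluorescence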
FGF22 binding: shifts melting point of recombinant human FGF22 | hit rate 1.5% among 340,000 | AID 651658 | recombinant FGF22 thermal shift, SYPRO orange fluorescence; percent of sucrose octasulfate shift, DMSO zero | activity (Tm shift, normalised), % at 9.99 µM | Q9HCT0;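 active = mean Tm shift, scaled 0 neutral to 100 positive control, at about 1.3% or above, every replicate too, limit read from the data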
Target sequence (Q9HCT0 whole entry, looked up): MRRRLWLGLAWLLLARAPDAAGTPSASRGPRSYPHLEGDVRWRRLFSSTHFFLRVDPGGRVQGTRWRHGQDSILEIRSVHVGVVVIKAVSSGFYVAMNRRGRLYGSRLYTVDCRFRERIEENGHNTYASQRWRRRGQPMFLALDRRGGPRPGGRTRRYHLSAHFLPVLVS
E-selectin induc: E-selectin induction on HUVECs; hit rate 0.37% among 260,000; activation, % at 7.58 µM; AID 686992; HUVEC E-selectin immunofluorescence imaging; normalized: neutral wells 0, TNF-alpha wells 100; P16581;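 active = mean E-selectin-positive cell signal at least 10% of the positive control, reached in at least 60% of replicates, without over 20% cell loss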
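Assay system: HUVEC primary endothelial cells. Input: 3,000 HUVEC seeded per well. Doses: one compound dose added by pin transfer. Read-out basis: % PE-positive cells. Benchmarks: TNF-alpha high, DMSO low. Detection: immunofluorescence imaging. Buffer or medium: EGM-2, gelatin.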
C2C12 statin: protects C2C12 myotubes from simvastatin toxicity | ATP luminescence, 48 h; scaled: DMSO 0, geranylgeraniol control 100 | rescue of ATP level, % at 7.49 µM | AID 602340 | hit rate 0.78% among 330,000;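 active = mean ATP rescue above about 67%, or every replicate alone reaching that limit, limit read from the data, passing the limit was not always enough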;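 also: myotubes were challenged with 10 µM simvastatin during compound exposure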
SIRT5 block: blocks human SIRT5 desuccinylation of peptide; Purified SirT5, succinyl-peptide AMC, trypsin-coupled fluorescence; inhibition, % at 15 µM; hit rate 1.1% among 330,000; AID 652115; in the data active = inhibition above about 15%
Ecoli rRNA inh: inhibits bacterial ribosomal RNA function over humanized ribosomes. E. coli WT GFP vs humanized-ribosome RFP mutants, fluorescence, 24 h; active compounds read low; DMSO median 0, no signal -100. GFP signal change (wild-type ribosome), % (concentration not given with the values). hit rate 1.6% among 350,000. AID 720706;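 active = significant combined selectivity score with lowered wild-type GFP, culture density cut under 30%, mutant RFP and density less affected; inactive = any of these conditions unmet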
* marks the source's active call; other numbers are inactive results. The list is not random: actives were taken first. Their share in the collection is about 4%.

For O=C(CC1CC1)N1[C@H](CO)[C@@H](c2ccccc2)C12CN(S(=O)(=O)c1ccccc1)C2 the results were FGF22 binding 0, E-selectin induc 0, SIRT5 block -5 and Ecoli rRNA inh -5.
For CC(/C=C1\SC(=S)N(c2ccc(C(=O)O)cc2)C1=O)=C\c1ccccc1 the results were FN deposition inh 2, FGF22 binding 0, C2C12 statin 12, SIRT5 block 34* and Ecoli rRNA inh 2.
For CCOC(=O)c1ccc2c(c1)nc(-c1ccccn1)n2CC the results were FN deposition inh 4, FGF22 binding 0, C2C12 statin -4, SIRT5 block -1 and Ecoli rRNA inh -2.
`C[C@H](CO)N1C[C@H](C)[C@H](CN(C)Cc2ccccc2)Oc2ncc(-c3ccc(F)cc3)cc2C1=O` gave FN deposition inh -6, FGF22 binding 0, E-selectin induc 0, C2C12 statin 9, SIRT5 block 2 and Ecoli rRNA inh 0.
Screening COC(=O)c1sc(-c2ccc(Cl)cc2)cc1N returned FN deposition inh -9, E-selectin induc 0, SIRT5 block -1 and Ecoli rRNA inh -1.
O=C(CNc1ccc2ccccc2c1)N/N=C/c1ccc(OC(=O)/C=C/c2ccco2)cc1 was read as FN deposition inh -19, FGF22 binding 44*, SIRT5 block -1 and Ecoli rRNA inh 3.
For CC1CCN(C(=O)c2cc3nc(-c4ccccc4)cc(-c4ccccc4)n3n2)CC1 the results were FN deposition inh 13 and C2C12 statin 83*.
Screening CCOc1cc(C(=O)Nc2ccccc2N2CCOCC2)ccc1OCC(=O)N1CCCCC1 returned FN deposition inh -13, FGF22 binding 0, E-selectin induc 0, SIRT5 block 0 and Ecoli rRNA inh 2.
For CCC(Sc1nc2n[nH]c(C)c2c(=N)n1-c1ccc(C)c(Cl)c1)C(=O)N1CCOCC1 (centres undefined) the results were C2C12 statin 96*.
Screening COCC(=O)N(C)C[C@H]1Oc2ncc(-c3cccc(OC)c3)cc2C(=O)N([C@@H](C)CO)C[C@@H]1C returned FGF22 binding 0, E-selectin induc 0, C2C12 statin 28, SIRT5 block -2 and Ecoli rRNA inh 3.
For Cc1cc(C(=O)Nc2cccc3c2O[C@H](CN(C)S(=O)(=O)c2ccc(Cl)cc2)[C@@H](C)CN([C@@H](C)CO)C3=O)n(C)n1 the results were FGF22 binding 0, E-selectin induc 0, C2C12 statin -41, SIRT5 block 4 and Ecoli rRNA inh 1.
C[C@@H]1CCCCO[C@@H](CN(C)CC2CCCCC2)[C@H](C)CN([C@H](C)CO)C(=O)c2cc(NC(=O)Nc3cccc4ccccc34)ccc2O1 was read as FGF22 binding 1.3*, E-selectin induc 2, SIRT5 block 6 and Ecoli rRNA inh -4.
For CC(OC(=O)C1CC1)C(=O)Nc1cc(C(F)(F)F)ccc1Cl (centres undefined) the results were FN deposition inh -4, FGF22 binding 44*, C2C12 statin 0, SIRT5 block -1 and Ecoli rRNA inh 0.
For Cc1ccc([N+](=O)[O-])cc1NC(=O)CN(C(=O)c1ccccc1Cl)C1CCCCC1 the results were FN deposition inh 32*, FGF22 binding 0, E-selectin induc 0, C2C12 statin -8, SIRT5 block -3 and Ecoli rRNA inh -2.
For COc1ccc(/C=N/NC(=O)CNc2ccc(Br)cc2)c(C(=O)O)c1OC the results were FN deposition inh -22, FGF22 binding 44*, SIRT5 block 2 and Ecoli rRNA inh -4.
`COc1ccccc1CNC(=O)C[C@@H]1CC[C@H]2[C@@H](COC[C@@H](O)CN2C(=O)Nc2ccc(C(F)(F)F)cc2)O1` gave FN deposition inh -15, FGF22 binding 0, E-selectin induc 1, C2C12 statin -25, SIRT5 block 0 and Ecoli rRNA inh -55.
`CCCC#Cc1cnc2c(c1)C(=O)N([C@@H](C)CO)C[C@H](C)[C@@H](CN(C)S(=O)(=O)c1cccc(OC)c1)O2` gave FGF22 binding 0, E-selectin induc 0, C2C12 statin 2, SIRT5 block 11 and Ecoli rRNA inh -22.
`CCOC(=O)C1=NN(C(=O)Nc2ccc(OC)cc2)C2C(=O)N(c3cccc(C(F)(F)F)c3)C(=O)C12` (centres undefined) gave C2C12 statin 102*.
